According to ChEMBL document CHEMBL4308827 (J Med Chem, 2018):
The source made the active and inactive calls. No cut-off for these calls is given here.

Tests used:
Homo sapiens [1] = species on record: Homo sapiens; assay: Displacement of [3H]JNJ-46281222 from human mGlu2 R6353.32x32A mutant receptor transiently expressed in CHOK1 cell membranes at 10 times IC50 after 1 hr by liquid scintillation counting method
Homo sapiens [2] = species on record: Homo sapiens; assay: Displacement of [3H]JNJ-46281222 from human mGlu2 C7957.33x34A mutant receptor transiently expressed in CHOK1 cell membranes at 10 times IC50 after 1 hr by liquid scintillation counting method
[3] = molecular target: Metabotropic glutamate receptor 3 (Homo sapiens) (UniProt Q14832); assay: Positive allosteric modulation of human mGlu3 receptor expressed in HEK293 cells by calcium assay; type: functional, cell-based
Metabotropic glutamate receptor 3 (Homo sapiens), sequence (Q14832 23-879 limits assumed): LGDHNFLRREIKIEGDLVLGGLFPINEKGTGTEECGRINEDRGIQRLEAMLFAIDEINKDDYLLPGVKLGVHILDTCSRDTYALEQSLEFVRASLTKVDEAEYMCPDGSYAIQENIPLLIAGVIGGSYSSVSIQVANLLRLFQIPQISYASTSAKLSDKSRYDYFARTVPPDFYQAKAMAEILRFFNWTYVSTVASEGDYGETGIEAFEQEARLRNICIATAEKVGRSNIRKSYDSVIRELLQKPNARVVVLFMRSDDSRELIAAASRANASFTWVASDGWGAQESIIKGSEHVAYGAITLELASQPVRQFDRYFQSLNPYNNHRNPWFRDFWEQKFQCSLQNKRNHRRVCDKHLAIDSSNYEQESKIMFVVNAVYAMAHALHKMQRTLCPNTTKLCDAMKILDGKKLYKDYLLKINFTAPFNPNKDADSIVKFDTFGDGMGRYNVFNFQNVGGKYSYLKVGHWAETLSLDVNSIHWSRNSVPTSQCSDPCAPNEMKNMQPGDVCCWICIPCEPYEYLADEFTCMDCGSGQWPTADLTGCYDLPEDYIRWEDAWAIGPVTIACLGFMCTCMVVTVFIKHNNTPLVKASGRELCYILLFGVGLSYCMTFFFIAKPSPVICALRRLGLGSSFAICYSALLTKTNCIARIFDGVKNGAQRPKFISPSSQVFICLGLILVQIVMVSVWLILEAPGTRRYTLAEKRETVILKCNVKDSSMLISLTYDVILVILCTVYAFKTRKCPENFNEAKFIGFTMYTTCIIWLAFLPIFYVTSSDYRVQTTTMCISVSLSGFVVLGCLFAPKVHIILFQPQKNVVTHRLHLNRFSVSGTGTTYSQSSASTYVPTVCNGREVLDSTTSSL

[4] = molecular target: T1, Metabotropic glutamate receptor 2 (Homo sapiens, UniProt Q14416); assay: Positive allosteric modulation of human mGlu2 receptor expressed in CHOK1 cell membranes assessed as increase in glutamate-induced [35S]GTPgammaS binding preincubated for 30 mins followed by [35S]GTPgammaS addition and measured after 90 mins by scintillation spectrometry method; type: functional
Target sequence in this assay (Q14416 whole entry): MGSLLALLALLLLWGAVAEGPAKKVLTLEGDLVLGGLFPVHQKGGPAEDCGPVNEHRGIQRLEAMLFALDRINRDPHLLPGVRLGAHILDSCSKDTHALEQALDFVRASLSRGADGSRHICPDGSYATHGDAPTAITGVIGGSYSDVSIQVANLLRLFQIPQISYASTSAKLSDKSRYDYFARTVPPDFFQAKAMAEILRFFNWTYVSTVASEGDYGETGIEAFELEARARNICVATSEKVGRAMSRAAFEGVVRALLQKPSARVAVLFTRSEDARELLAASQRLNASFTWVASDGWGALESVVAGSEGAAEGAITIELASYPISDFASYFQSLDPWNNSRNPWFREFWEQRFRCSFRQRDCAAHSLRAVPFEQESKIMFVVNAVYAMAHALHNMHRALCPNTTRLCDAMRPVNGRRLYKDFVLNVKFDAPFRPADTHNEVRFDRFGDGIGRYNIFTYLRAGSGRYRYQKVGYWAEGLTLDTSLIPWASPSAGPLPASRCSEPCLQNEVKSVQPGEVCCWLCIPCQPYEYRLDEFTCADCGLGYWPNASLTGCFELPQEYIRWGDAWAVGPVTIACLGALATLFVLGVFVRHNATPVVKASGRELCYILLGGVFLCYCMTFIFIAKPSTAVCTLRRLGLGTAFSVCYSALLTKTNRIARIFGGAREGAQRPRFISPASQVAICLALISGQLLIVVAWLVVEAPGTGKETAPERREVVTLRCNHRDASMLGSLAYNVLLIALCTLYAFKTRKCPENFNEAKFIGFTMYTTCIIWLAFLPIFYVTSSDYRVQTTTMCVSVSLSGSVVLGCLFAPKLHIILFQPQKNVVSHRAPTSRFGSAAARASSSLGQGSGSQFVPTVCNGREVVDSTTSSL

[5] = molecular target: Metabotropic glutamate receptor 3 (Homo sapiens) (UniProt Q14832); assay: Antagonist activity at human mGlu3 receptor expressed in HEK293 cells by calcium assay; type: functional, cell-based
[6] = molecular target: T1, Metabotropic glutamate receptor 2; assay: Displacement of [3H]JNJ-46281222 from human mGlu2 receptor expressed in CHOK1 cell membranes assessed as association rate constant after 1 hr in presence of glutamate by microbeta scintillation counting method
Target sequence in this assay (Q14416 19-872 limits assumed): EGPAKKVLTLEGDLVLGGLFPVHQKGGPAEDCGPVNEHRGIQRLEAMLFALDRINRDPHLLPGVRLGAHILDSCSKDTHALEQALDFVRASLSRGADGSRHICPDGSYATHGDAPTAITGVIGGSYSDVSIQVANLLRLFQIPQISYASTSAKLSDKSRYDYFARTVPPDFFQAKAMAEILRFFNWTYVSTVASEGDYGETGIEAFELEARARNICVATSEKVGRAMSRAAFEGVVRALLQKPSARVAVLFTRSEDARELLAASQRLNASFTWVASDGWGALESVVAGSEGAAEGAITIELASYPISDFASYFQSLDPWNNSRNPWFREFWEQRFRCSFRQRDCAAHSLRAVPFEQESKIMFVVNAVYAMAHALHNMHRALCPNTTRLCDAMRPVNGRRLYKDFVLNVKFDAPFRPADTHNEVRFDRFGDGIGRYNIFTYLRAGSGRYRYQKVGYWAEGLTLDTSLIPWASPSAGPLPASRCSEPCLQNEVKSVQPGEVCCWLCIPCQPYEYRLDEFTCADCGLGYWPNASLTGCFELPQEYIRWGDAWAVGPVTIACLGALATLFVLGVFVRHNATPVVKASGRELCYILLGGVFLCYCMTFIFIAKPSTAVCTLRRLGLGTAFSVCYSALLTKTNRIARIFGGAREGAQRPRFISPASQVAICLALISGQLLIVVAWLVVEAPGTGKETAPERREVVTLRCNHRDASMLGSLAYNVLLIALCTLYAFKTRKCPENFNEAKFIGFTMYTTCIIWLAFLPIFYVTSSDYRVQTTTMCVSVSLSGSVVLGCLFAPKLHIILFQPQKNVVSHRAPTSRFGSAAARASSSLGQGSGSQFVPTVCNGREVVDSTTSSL

[7] = molecular target: Metabotropic glutamate receptor 1 (Homo sapiens) (UniProt Q13255); assay: Positive allosteric modulation of human mGlu1 receptor expressed in HEK293 cells by calcium assay; type: functional, cell-based
[8] = molecular target: T1, Metabotropic glutamate receptor 2; assay: Displacement of [3H]JNJ-46281222 from human mGlu2 receptor expressed in CHOK1 cell membranes after 1 hr by microbeta scintillation counting method
Target sequence in this assay (Q14416 whole entry): as the sequence (Q14416 whole entry) above

[9] = molecular target: Metabotropic glutamate receptor 8 (Homo sapiens) (UniProt O00222); assay: Agonist activity at human mGlu8 receptor expressed in HEK293 cells by calcium assay; type: functional, cell-based
Metabotropic glutamate receptor 8 (Homo sapiens), sequence (O00222 whole entry): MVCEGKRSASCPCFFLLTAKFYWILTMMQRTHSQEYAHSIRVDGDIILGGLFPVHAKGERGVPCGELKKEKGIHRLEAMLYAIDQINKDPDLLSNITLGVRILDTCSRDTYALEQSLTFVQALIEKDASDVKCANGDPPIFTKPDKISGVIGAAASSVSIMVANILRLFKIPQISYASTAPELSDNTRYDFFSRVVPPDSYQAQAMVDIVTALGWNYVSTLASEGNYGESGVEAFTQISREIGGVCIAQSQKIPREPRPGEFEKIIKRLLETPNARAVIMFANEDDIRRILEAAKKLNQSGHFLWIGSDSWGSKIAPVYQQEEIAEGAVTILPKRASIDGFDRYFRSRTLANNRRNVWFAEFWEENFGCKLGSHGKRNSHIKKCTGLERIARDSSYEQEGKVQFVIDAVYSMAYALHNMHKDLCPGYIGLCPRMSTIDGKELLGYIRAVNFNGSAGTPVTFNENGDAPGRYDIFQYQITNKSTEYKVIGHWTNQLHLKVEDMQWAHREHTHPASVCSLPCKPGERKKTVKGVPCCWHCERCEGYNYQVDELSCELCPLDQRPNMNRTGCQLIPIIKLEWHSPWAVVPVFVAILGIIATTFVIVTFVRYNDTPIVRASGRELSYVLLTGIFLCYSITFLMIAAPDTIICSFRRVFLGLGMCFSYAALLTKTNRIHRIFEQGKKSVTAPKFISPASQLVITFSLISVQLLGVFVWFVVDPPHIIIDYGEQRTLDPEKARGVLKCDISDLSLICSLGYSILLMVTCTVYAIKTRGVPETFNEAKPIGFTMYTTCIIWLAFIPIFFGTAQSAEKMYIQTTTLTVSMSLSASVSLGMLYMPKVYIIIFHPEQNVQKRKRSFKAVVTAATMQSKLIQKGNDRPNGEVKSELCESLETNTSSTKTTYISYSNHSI

[10] = molecular target: T1, Metabotropic glutamate receptor 2; assay: Displacement of [3H]JNJ-46281222 from human mGlu2 receptor expressed in CHOK1 cell membranes assessed as dissociation rate constant after 1 hr in presence of glutamate by microbeta scintillation counting method
Target sequence in this assay (Q14416 19-872 limits assumed): as the sequence (Q14416 19-872 limits assumed) above

[11] = molecular target: Metabotropic glutamate receptor 1 (Homo sapiens) (UniProt Q13255); assay: Antagonist activity at human mGlu1 receptor expressed in HEK293 cells by calcium assay; type: functional, cell-based
[12] = molecular target: Metabotropic glutamate receptor 1 (Homo sapiens) (UniProt Q13255); assay: Agonist activity at human mGlu1 receptor expressed in HEK293 cells by calcium assay; type: functional, cell-based
[13] = molecular target: T1, Metabotropic glutamate receptor 2; assay: Displacement of [3H]JNJ-46281222 from human mGlu2 receptor expressed in CHOK1 cell membranes assessed as residence time after 1 hr in presence of glutamate by microbeta scintillation counting method
Target sequence in this assay (Q14416 19-872 limits assumed): as above

[14] = molecular target: T1, Metabotropic glutamate receptor 2; assay: Irreversible displacement of [3H]JNJ-46281222 from human mGlu2 receptor expressed in CHOK1 cell membranes at 10 times IC50 preincubated for 1 hr in presence of glutamate followed by compound washout and [3H]JNJ-46281222 addition measured after 1 hr by microbeta scintillation counting method
Target sequence in this assay (Q14416 19-872 limits assumed): as above

[15] = molecular target: Metabotropic glutamate receptor 8 (Homo sapiens) (UniProt O00222); assay: Antagonist activity at human mGlu8 receptor expressed in HEK293 cells by calcium assay; type: functional, cell-based
[16] = molecular target: Metabotropic glutamate receptor 3 (Homo sapiens) (UniProt Q14832); assay: Agonist activity at human mGlu3 receptor expressed in HEK293 cells by calcium assay; type: functional, cell-based
[17] = molecular target: Metabotropic glutamate receptor 5 (Homo sapiens) (UniProt P41594); assay: Positive allosteric modulation of human mGlu5 receptor expressed in HEK293 cells by calcium assay; type: functional, cell-based
Metabotropic glutamate receptor 5 (Homo sapiens), sequence (P41594 21-1212 limits assumed): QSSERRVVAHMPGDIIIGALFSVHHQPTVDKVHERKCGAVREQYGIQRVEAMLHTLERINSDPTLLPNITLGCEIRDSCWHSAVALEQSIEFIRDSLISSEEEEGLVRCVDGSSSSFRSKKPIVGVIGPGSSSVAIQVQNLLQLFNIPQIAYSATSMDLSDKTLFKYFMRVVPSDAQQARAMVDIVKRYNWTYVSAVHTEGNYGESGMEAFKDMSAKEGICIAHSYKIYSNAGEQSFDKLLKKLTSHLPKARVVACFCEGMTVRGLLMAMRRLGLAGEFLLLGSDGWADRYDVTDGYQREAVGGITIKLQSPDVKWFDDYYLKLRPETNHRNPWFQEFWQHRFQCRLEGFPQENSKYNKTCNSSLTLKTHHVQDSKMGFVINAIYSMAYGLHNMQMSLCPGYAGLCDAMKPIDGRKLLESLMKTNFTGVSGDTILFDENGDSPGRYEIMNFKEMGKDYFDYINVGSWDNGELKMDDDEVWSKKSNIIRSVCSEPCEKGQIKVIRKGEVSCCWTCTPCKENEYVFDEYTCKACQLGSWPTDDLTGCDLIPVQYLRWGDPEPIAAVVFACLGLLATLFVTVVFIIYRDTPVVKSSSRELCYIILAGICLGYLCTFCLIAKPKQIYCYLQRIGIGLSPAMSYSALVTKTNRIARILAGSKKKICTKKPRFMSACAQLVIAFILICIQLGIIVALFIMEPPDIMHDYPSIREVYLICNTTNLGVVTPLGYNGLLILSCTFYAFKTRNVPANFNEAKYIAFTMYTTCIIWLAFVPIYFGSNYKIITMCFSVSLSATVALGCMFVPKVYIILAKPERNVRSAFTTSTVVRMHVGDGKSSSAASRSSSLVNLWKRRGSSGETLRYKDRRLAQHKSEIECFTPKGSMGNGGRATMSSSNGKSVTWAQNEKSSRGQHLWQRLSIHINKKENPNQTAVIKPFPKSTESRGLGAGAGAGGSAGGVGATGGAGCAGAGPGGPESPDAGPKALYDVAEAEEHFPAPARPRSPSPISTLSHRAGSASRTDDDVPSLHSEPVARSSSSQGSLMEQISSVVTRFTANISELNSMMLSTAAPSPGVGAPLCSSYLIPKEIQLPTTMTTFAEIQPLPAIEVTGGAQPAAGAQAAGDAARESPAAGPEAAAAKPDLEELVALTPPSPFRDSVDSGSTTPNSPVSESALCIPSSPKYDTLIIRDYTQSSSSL

[18] = molecular target: Metabotropic glutamate receptor 5 (Homo sapiens) (UniProt P41594); assay: Agonist activity at human mGlu5 receptor expressed in HEK293 cells by calcium assay; type: functional, cell-based
[19] = molecular target: T1, Metabotropic glutamate receptor 2; assay: Displacement of [3H]JNJ-46281222 from human mGlu2 receptor expressed in CHOK1 cell membranes preincubated for 3 hrs followed by [3H]JNJ-46281222 addition and measured after 1 hr by microbeta scintillation counting method
Target sequence in this assay (Q14416 whole entry): as the sequence (Q14416 whole entry) above

[20] = molecular target: Metabotropic glutamate receptor 5 (Homo sapiens) (UniProt P41594); assay: Antagonist activity at human mGlu5 receptor expressed in HEK293 cells by calcium assay; type: functional, cell-based
[21] = test system: Metabotropic glutamate receptor 2 (Homo sapiens), Q14416 [R720A]; assay: Displacement of [3H]JNJ-46281222 from human mGlu2 R720A mutant receptor transiently expressed in CHOK1 cell membranes at 10 times IC50 after 1 hr by liquid scintillation counting method
[22] = Displacement of [3H]JNJ-46281222 from human mGlu2 T7917.29x30A mutant receptor transiently expressed in CHOK1 cell membranes after 1 hr by liquid scintillation counting method
[23] = molecular target: T1, Metabotropic glutamate receptor 2; assay: Displacement of [3H]JNJ-46281222 from human mGlu2 receptor transiently expressed in CHOK1 cell membranes after 1 hr by liquid scintillation counting method
Target sequence in this assay (Q14416 whole entry): as above

[24] = molecular target: T1, Metabotropic glutamate receptor 2; assay: Positive allosteric modulation of human mGlu2 receptor expressed in CHOK1 cell membranes assessed as increase in glutamate-induced [35S]GTPgammaS binding preincubated for 3 hrs followed by [35S]GTPgammaS addition and measured after 1 hr by scintillation spectrometry method; type: functional
Target sequence in this assay (Q14416 whole entry): as above

[25] = molecular target: T1, Metabotropic glutamate receptor 2; assay: Ratio of Ki for human mGlu2 receptor expressed in CHOK1 cell membranes without preincubation to Ki for human mGlu2 receptor expressed in CHOK1 cell membranes preincubated for 3 hrs; type: cell-based
Method in brief: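 CHO-K1 membranes stably expressing hmGlu2 (butyrate-induced, 15 µg) were pre-coupled to WGA SPA beads. […] Nonspecific binding was defined with 10 µM JNJ-40068782. Mean of ≥3 experiments in duplicate.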
Target sequence in this assay (Q14416 19-872 limits assumed): as the sequence (Q14416 19-872 limits assumed) above

[26] = molecular target: T1, Metabotropic glutamate receptor 2; assay: Displacement of [3H]JNJ-46281222 from human mGlu2 receptor expressed in CHOK1 cell membranes at IC50 after 1 hr in presence of glutamate by microbeta scintillation counting method
Target sequence in this assay (Q14416 19-872 limits assumed): as above

[27] = test system: Metabotropic glutamate receptor 2 (Homo sapiens), Q14416 [Y787A]; assay: Displacement of [3H]JNJ-46281222 from human mGlu2 Y787A mutant receptor transiently expressed in CHOK1 cell membranes at 10 times IC50 after 1 hr by liquid scintillation counting method
[28] = molecular target: T1, Metabotropic glutamate receptor 2; assay: (§1) Irreversible positive allosteric modulation of human mGlu2 receptor expressed in CHOK1 cell membranes assessed as increase in glutamate-induced [35S]GTPgammaS binding at 10 times IC50 preincubated for 30 mins followed by compound washout and subsequent [35S]GTPgammaS addition and measured after 30 mins by scintillation spectrometry method; type: functional
[29] = molecular target: T1, Metabotropic glutamate receptor 2; assay: as §1, with “Positive” for “Irreversible positive”, “IC50 test compound added before washing steps” for “IC50”, “by” for “by compound washout and subsequent”; type: functional
[30] = molecular target: T1, Metabotropic glutamate receptor 2; assay: Positive allosteric modulation of human mGlu2 receptor expressed in CHOK1 cell membranes assessed as increase in glutamate-induced [35S]GTPgammaS binding measured after 1 hr by scintillation spectrometry method; type: functional
Target sequence in this assay (Q14416 whole entry): as the sequence (Q14416 whole entry) above

Homo sapiens [31] = species on record: Homo sapiens; assay: Displacement of [3H]JNJ-46281222 from human mGlu2 T7917.29x30A mutant receptor transiently expressed in CHOK1 cell membranes preincubated for 3 hrs followed by [3H]JNJ-46281222 addition and measured after 1 hr by liquid scintillation counting method
[32] = molecular target: T1, Metabotropic glutamate receptor 2; assay: Ratio of EC50 for positive allosteric modulation of human mGlu2 receptor expressed in CHOK1 cell membranes assessed as increase in glutamate-induced [35S]GTPgammaS binding co-incubated with [35S]GTPgammaS to EC50 for positive allosteric modulation of human mGlu2 receptor expressed in CHOK1 cell …; type: functional

FC(F)(F)c1c(CN2CCC(c3ccccc3)CC2)ccn2c(CC3CC3)nnc12
inhibition (Homo sapiens [1]): inactive | inhibition (Homo sapiens [2]): inactive

O=C(Nc1cccc(-c2ccn3c(CC4CC4)nnc3c2C(F)(F)F)c1)c1ccc(S(=O)(=O)F)cc1
Activity [3]: inactive | EC50 [4]: 158 nM | inhibition [5]: inactive | K [6]: 2.1 ×10⁴ /M/s | Activity [7]: inactive | Ki [8]: 112 nM | Activity [9]: inactive | K [10]: 0.00091 s⁻¹ | inhibition [11]: inactive | Activity [12]: inactive | TIME [13]: 0.3 h | inhibition [14]: inactive | inhibition [15]: inactive | Activity [16]: inactive | Activity [17]: inactive | Activity [18]: inactive | Ki [19]: 166 nM | inhibition [20]: inactive

O=C(NCc1ccc(-c2ccn3c(CC4CC4)nnc3c2C(F)(F)F)cc1)c1ccc(S(=O)(=O)F)cc1
EC50 [4]: 15.1 nM | K [6]: 2.2 ×10⁵ /M/s | Ki [8]: 5.75 nM | K [10]: 0.00057 s⁻¹ | TIME [13]: 0.483 h | inhibition [14]: inactive | Ki [19]: 4.17 nM

O=C(Nc1ccc(-c2ccn3c(CC4CC4)nnc3c2C(F)(F)F)cc1)c1ccc(S(=O)(=O)F)cc1
inhibition (Homo sapiens [1]): Active | EC50 [4]: 158 nM | K [6]: 3.2 ×10³ /M/s | inhibition [21]: Active | Ki [8]: 61.7 nM | pKi [22]: 6.45 | Ki [23]: 174 nM | EC50 [24]: 178 nM | Ratio Ki [25]: 10 | inhibition [26]: inactive | inhibition [27]: Active | inhibition [14]: Active | Activity [28]: Active | inhibition (Homo sapiens [2]): Active | Activity [29]: Active | Ki [19]: 6.17 nM | EC50 [30]: 1260 nM | inhibition (Homo sapiens [31]): inactive | Ratio EC50 [32]: 7
